Screening results: PubChem, several laboratories
PP5 inh – blocks human protein phosphatase 5 activity | P53041 | purified PP5c, OMFP substrate fluorescence | inhibition, % at 6.7 µM | actives 0.18% (n = 320,000) | AID 1987;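 active means inhibition above the campaign's mean inhibition across all tested compounds plus 3 SD, cut at about 9.5% in these data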;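 further: 0% = DMSO only and 100% = 100 µM cantharidin control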
Hsp70 activator – switches on Hsp70 transcription. HeLa Hsp70 promoter luciferase reporter, luminescence; scaled: vehicle 0, proteasome-inhibitor control 100%. activation, % at 10 µM. actives 0.04% (n = 200,000);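 active means activation above the mean across all tested compounds plus 3 SD, cutoff set per campaign, cut at about 5.5% in these data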;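 further: 100% = MG132 at 30 µM as the positive control and 0% = DMSO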
RBBP9 inh – inhibitors of human serine hydrolase RBBP9; recombinant RBBP9, FP-Rh probe fluorescence polarization; inhibition, % at 7.94 µM; O75884; actives 0.2% (n = 220,000);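 active means inhibition above the campaign mean of all tested compounds plus 3 SD, cut at about 14% in these data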;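 further: plate controls were DMSO wells with RBBP9 for no effect and wells lacking RBBP9 protein for full effect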
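Measured by: FP readout at 525/598 nm; material: recombinant human RBBP9; also added: Serine-hydrolase probe FP-Rh, 375 nM pre-mixing; medium: Tris buffer pH 8.0, NaCl, Pluronic; replication: one well per compound; doses: one concentration, 7.94 µM nominal, 0.794% DMSO; timing: preincubation 30 min plus labeling 45 min at 25 °C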
PKD1 kinase inh – blocks activity of human protein kinase D1; PKD1 kinase fluorescence polarization assay; AID 797; inhibition, % (no concentration beside the values); Q15139; actives 0.056% (n = 200,000); in the data active means inhibition above about 50%
PP1 inh – counter-screen for PP5 inhibitors: inhibitors of human PP1-alpha. purified PP1alpha, OMFP fluorescence. inhibition, % at 6.7 µM. actives 0.9% (n = 320,000). AID 2235;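 active means inhibition above the mean inhibition of all tested compounds plus 3 SD, computed separately for each screening campaign, cut at about 15% in these data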
p97 ATPase inh – blocks human p97 ATPase activity. inhibition, % at 8 µM. P55072. actives 0.42% (n = 220,000). recombinant p97 ATPase, Kinase-Glo ATP luminescence, 3 h; in the data active means inhibition above about 15%;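 further: 0% = DMSO vehicle and 100% = wells lacking enzyme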
* marks the source's active call; other numbers are inactive results. Hits are enriched below; roughly 1.5% of the tested compounds scored in any of these assays.

Results for Cc1cc(C)c2c(N)c(C(=O)Nc3ccccc3Cl)sc2n1 ?
PP5 inh: -2; PP1 inh: 17*

How did Cc1ccc(NC(=O)C(C)N=C2NS(=O)(=O)c3ccccc32)cc1F (stereo unspecified) do in these assays?
PP5 inh: 2; RBBP9 inh: -9; PP1 inh: -4; p97 ATPase inh: 0

What do the screens show for `O=S(=O)(c1ccc(F)cc1)N1CCN(c2nc(-c3cccnc3)nc3ccccc23)CC1`?
PP5 inh: 2; PP1 inh: 17*

Results for COc1cc2nc(SCc3ccc(C(F)(F)F)cc3)n(Cc3cccs3)c(=N)c2cc1OC ?
PP5 inh: 3; Hsp70 activator: 0; RBBP9 inh: 1; PKD1 kinase inh: 1; PP1 inh: -2; p97 ATPase inh: 0

How did Cc1[nH][nH]c(=O)c1C(c1c(C)[nH][nH]c1=O)c1cn(Cc2cccc3ccccc23)c2ccccc12 do in these assays?
PP5 inh: 3; Hsp70 activator: 1; RBBP9 inh: -4; PKD1 kinase inh: -2; PP1 inh: 16*; p97 ATPase inh: 27*

What do the screens show for `CN1CCCN=C1/C=C/c1cccs1`?
PP5 inh: 0; PP1 inh: -1

Results for CC1=NN(c2ccc(Cl)cc2)C(=O)/C1=C\c1cccn1-c1ccc(S(N)(=O)=O)cc1 ?
PP5 inh: 4; Hsp70 activator: 0; RBBP9 inh: -6; PKD1 kinase inh: 11; PP1 inh: 2; p97 ATPase inh: 7

How did O=C(CC1S/C(=N/N=C/c2cccs2)NC1=O)Nc1ccc(Cl)cc1 (stereo unspecified) do in these assays?
PP5 inh: 1; Hsp70 activator: 0; RBBP9 inh: -8; PKD1 kinase inh: 4; PP1 inh: 17*; p97 ATPase inh: -4

Results for COc1ccc(C(=O)NNC(=O)C23CC4CC(CC(C4)C2)C3)cc1OC ?
PP5 inh: -1; PP1 inh: 0

How did Cn1cnnc1SCC(=O)Nc1nc(-c2ccccc2)cs1 do in these assays?
PP5 inh: 1; Hsp70 activator: 0; RBBP9 inh: 4; PKD1 kinase inh: -1; PP1 inh: -1; p97 ATPase inh: 3

How did Cc1cc(Cl)cc(C)c1OCC(=O)N1CCN(c2ncccn2)CC1 do in these assays?
PP5 inh: 1; PP1 inh: -1

Results for CC(C)(C)c1ccc(Cn2nnc3c(=O)[nH]c(C4CCCN(C(=O)c5cccs5)C4)nc32)cc1 (stereo unspecified) ?
PP5 inh: 3; PP1 inh: 16*

What do the screens show for `CCCc1cc(=O)[nH]c(SCCCCN2C(=O)c3ccccc3C2=O)n1`?
PP5 inh: -2; Hsp70 activator: 0; RBBP9 inh: -8; PKD1 kinase inh: 109*; PP1 inh: 4; p97 ATPase inh: 3

How did O=C(N/N=C/c1ccc([N+](=O)[O-])o1)c1cc(-c2cccc(Br)c2)nc2ccccc12 do in these assays?
PP5 inh: 5; Hsp70 activator: 0; RBBP9 inh: -13; PKD1 kinase inh: 0; PP1 inh: 16*; p97 ATPase inh: 0

Results for N#CCC(=O)Nc1ccc(C(=O)OCC(=O)Nc2ccc3ccccc3c2)cc1 ?
PP5 inh: 1; PP1 inh: 15*

Results for CCOC(=O)c1cccc(COC(=O)c2cccc(-c3nnc(-c4ccccc4)o3)c2)c1 ?
PP5 inh: 3; Hsp70 activator: 0; RBBP9 inh: -6; PKD1 kinase inh: -9; PP1 inh: -3; p97 ATPase inh: 1

What do the screens show for `Cn1ncc2c(N3CCC(Cc4ccccc4)CC3)ncnc21`?
PP5 inh: 1; Hsp70 activator: 0; RBBP9 inh: -7; PKD1 kinase inh: -12; PP1 inh: 3; p97 ATPase inh: -3

Results for COc1ccc(S(=O)(=O)Nc2cc(C)c(O)c(S(=O)(=O)c3ccccc3)c2)cc1 ?
PP5 inh: 0; Hsp70 activator: 0; RBBP9 inh: -7; PKD1 kinase inh: -16; PP1 inh: -4; p97 ATPase inh: 3

How did CCCNC(=O)c1ccc(N2CCC3(CC2)CC(c2cccc(Br)c2)=NO3)c(NC(=O)c2cccc(C)c2)c1 do in these assays?
PP5 inh: 3; PP1 inh: 16*

Results for Cc1nn(-c2ccccn2)c2c1C(c1c(F)cccc1Cl)C1=C(N2)c2ccccc2C1=O (stereo unspecified) ?
PP5 inh: 3; Hsp70 activator: 0; RBBP9 inh: -6; PKD1 kinase inh: 0; PP1 inh: 17*; p97 ATPase inh: -5

How did CCCCn1c(N)c(N(CC(C)C)C(=O)C2=NN(c3cc(C)ccc3C)C(=O)CC2)c(=O)[nH]c1=O do in these assays?
PP5 inh: -1; PP1 inh: -2
